ChEMBL document CHEMBL1125747, “Design, synthesis, and physicochemical properties of a novel, conformationally restricted 2,3-dihydro-1,3,4-thiadiazole-containing angiotensin converting enzyme inhibitor which is preferentially eliminated by the biliary route in rats” (J Med Chem, 1991)

Tests used:
[1] = molecular target: T1, Angiotensin-converting enzyme (Rattus norvegicus, UniProt P47820); test: Compound was tested for inhibitory activity against angiotensin I converting enzyme
T1 sequence (P47820 whole entry): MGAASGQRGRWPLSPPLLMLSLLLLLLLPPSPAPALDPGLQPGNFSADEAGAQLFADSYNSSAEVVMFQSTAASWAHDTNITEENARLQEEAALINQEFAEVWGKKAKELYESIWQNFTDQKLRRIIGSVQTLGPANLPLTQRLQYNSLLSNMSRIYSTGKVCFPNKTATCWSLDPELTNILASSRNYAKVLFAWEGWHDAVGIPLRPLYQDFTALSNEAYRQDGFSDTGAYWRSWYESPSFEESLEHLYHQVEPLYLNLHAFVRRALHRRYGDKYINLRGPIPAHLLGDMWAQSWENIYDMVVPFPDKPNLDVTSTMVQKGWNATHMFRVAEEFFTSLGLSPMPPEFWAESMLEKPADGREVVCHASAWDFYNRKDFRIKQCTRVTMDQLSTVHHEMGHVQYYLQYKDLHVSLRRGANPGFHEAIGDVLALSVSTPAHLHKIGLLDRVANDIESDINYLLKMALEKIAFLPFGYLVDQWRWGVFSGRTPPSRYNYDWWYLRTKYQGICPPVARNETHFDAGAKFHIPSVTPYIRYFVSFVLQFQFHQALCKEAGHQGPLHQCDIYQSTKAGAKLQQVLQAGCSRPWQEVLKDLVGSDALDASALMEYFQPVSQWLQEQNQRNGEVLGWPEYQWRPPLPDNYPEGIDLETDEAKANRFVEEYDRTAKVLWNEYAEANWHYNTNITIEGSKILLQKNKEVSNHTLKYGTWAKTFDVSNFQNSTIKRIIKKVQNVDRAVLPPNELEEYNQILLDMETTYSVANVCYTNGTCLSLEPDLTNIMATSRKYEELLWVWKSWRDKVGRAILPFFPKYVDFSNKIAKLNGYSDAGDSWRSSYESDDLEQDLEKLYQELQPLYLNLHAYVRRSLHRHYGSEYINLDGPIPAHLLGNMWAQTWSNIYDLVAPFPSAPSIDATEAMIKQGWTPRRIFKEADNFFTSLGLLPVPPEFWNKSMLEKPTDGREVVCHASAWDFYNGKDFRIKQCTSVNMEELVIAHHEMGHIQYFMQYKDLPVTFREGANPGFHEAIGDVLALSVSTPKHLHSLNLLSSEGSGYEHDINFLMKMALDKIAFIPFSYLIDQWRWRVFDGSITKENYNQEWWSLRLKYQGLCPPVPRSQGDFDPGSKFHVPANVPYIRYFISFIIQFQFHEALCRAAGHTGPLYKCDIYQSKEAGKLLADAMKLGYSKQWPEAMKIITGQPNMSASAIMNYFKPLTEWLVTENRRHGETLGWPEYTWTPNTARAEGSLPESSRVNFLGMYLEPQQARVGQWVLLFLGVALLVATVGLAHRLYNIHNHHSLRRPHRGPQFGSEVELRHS

[2] = The acid dissociation constant, pKa was determined.'a' represents value of C-terminus carboxylic acid.; assay type: physicochemical
In short: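 Ionization constants came from potentiometric titration at 25 °C on a thermostated automatic titrator, with pKa calculated from the pH–volume data. For one ester, constants were instead determined by the partition method in Miglyol 812–aqueous buffer systems.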

[3] = Ratio of biliary and urinary excretion of angiotensin converting enzyme inhibitors in male rat after intravenous dosing.; assay type: functional, Urine
[4] = Compound was tested for its maximum lipophilicity.; assay type: physicochemical; conditions: octanol/water
In short: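 Shake-flask distribution coefficients in octanol–aqueous buffer across pH, run in triplicate and reported as the mean. Aqueous phases were HCl below pH 2, McIlvaine citrate-phosphate at pH 2.2–4.8, and Sorensen phosphate above pH 5, all at ionic strength 0.02. Phases were assayed before and after partitioning by UV or reversed-phase HPLC. Maximum lipophilicity was taken from the distribution–pH profile.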

[5] = molecular target: T2, Angiotensin-converting enzyme (Rattus norvegicus) (UniProt P47820); test: Relative inhibitory activity against angiotensin I converting enzyme
T2 sequence (whole entry): T1 sequence (P47820 whole entry)

[6] = The acid dissociation constant, pKa was determined. 'a' represents value of C-terminus carboxylic acid.; assay type: physicochemical
In short: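 Potentiometric titration at 25 °C on a thermostated automatic titrator. pKa values were calculated from pH–volume data. For one ester compound, ionization constants were instead obtained by the partition method in Miglyol 812–aqueous buffer systems.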

[7] = The acid dissociation constant, pKa was determined. a'' represents value of C-terminus carboxylic acid.; assay type: physicochemical
In short: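 Ionization constants measured by potentiometric titration at 25 °C on a thermostated automatic titrator, with pKa calculated from pH-volume data. For one ester prodrug, constants were instead obtained by the partition method in Miglyol 812-aqueous buffer systems.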

| Structure (SMILES) | Log Dmax [4] | Relative activity [5] | also measured |
| --- | --- | --- | --- |
| O=C(O)C1SC(C2CCCCC2)=NN1C(=O)CCS (stereo not given) | – | 6.3 | – |
| CC(C)(C)C1=NN(C(=O)[C@H](CCCCN)N[C@@H](CCc2ccccc2)C(=O)O)[C@H](C(=O)O)S1 | – | – | IC50 [1]: 0.7 nM |
| CCOC(=O)[C@H](CCc1ccccc1)N[C@@H](C)C(=O)N1CCC[C@H]1C(=O)O | -0.06 | – | pKa [6]: 5.49 |
| C[C@H](N[C@@H](CCc1ccccc1)C(=O)O)C(=O)N1N=C(c2ccccc2)S[C@H]1C(=O)O | – | – | IC50 [1]: 1.5 nM |
| O=C(O)C1SC(c2ccco2)=NN1C(=O)CCS (stereo not given) | – | 1 | – |
| CC(C)(C)C1=NN(C(=O)CCS)C(C(=O)O)S1 (stereo not given) | – | 5.6 | – |
| CC1=NN(C(=O)CCS)C(C(=O)O)S1 (stereo not given) | – | 2.5 | – |
| O=C(O)C1SC(C23CC4CC(CC(C4)C2)C3)=NN1C(=O)CCS (stereo not given) | – | 1.3 | – |
| CCOC(=O)[C@H](CCc1ccccc1)N[C@@H](C)C(=O)N1CC2(C[C@H]1C(=O)O)SCCS2 | 0.87 | – | pKa [2]: 5.5 |
| NCCCC[C@H](N[C@@H](CCc1ccccc1)C(=O)O)C(=O)N1CCC[C@H]1C(=O)O [LISINOPRIL ANHYDROUS] | -2.86 | – | pKa [7]: 11.1 |
| COc1ccc(C2=NN(C(=O)CCS)C(C(=O)O)S2)cc1 (stereo not given) | – | 1.3 | – |
| O=C(O)C1SC(c2ccc(C(F)(F)F)cc2)=NN1C(=O)CCS (stereo not given) | – | 1.6 | – |
| CCC[C@H](N[C@@H](C)C(=O)N1N=C(C(C)(C)C)S[C@H]1C(=O)O)C(=O)O | – | – | IC50 [1]: 0.6 nM |

Second part, led by results:

| Log Dmax [4] | Relative activity [5] | Structure (SMILES) | also measured |
| --- | --- | --- | --- |
| 1.19 | – | C[C@H](N[C@@H](CCc1ccccc1)C(=O)O)C(=O)N1N=C(C(C)(C)C)S[C@H]1C(=O)O [UTIBAPRILAT] | IC50 [1]: 0.51 nM; pKa [2]: 8; Ratio [3]: 14.6 |
| – | 1.3 | O=C(O)C1SC(c2ccccc2)=NN1C(=O)CCS (stereo not given) | – |
| 1.61 | – | CCOC(=O)[C@H](CCc1ccccc1)N[C@@H](C)C(=O)N1N=C(C(C)(C)C)S[C@H]1C(=O)O [UTIBAPRIL] | pKa [2]: 5.4 |
| -0.7 | – | C[C@H](N[C@@H](CCc1ccccc1)C(=O)O)C(=O)N1CCC[C@H]1C(=O)O [ENALAPRILAT ANHYDROUS] | pKa [2]: 8.02 |
